From PubChem
TRPC4 potent – TRPC4 (mouse) allosteric potentiation; HEK293 TRPC4beta/mu-opioid, DAMGO EC20, Fluo-4 Ca2+ flux; stronger effect = higher value; B-score at 10 µM; actives 0.42% (n = 310,000);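 active = B-score of calcium response area above 5 SD of library B-scores, with initial fluorescence ratio within 5 SD of library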;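 note: B-score of integrated fluorescence ratio over time as area under calcium response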
Target sequence (Q9QUQ5 whole entry, looked up): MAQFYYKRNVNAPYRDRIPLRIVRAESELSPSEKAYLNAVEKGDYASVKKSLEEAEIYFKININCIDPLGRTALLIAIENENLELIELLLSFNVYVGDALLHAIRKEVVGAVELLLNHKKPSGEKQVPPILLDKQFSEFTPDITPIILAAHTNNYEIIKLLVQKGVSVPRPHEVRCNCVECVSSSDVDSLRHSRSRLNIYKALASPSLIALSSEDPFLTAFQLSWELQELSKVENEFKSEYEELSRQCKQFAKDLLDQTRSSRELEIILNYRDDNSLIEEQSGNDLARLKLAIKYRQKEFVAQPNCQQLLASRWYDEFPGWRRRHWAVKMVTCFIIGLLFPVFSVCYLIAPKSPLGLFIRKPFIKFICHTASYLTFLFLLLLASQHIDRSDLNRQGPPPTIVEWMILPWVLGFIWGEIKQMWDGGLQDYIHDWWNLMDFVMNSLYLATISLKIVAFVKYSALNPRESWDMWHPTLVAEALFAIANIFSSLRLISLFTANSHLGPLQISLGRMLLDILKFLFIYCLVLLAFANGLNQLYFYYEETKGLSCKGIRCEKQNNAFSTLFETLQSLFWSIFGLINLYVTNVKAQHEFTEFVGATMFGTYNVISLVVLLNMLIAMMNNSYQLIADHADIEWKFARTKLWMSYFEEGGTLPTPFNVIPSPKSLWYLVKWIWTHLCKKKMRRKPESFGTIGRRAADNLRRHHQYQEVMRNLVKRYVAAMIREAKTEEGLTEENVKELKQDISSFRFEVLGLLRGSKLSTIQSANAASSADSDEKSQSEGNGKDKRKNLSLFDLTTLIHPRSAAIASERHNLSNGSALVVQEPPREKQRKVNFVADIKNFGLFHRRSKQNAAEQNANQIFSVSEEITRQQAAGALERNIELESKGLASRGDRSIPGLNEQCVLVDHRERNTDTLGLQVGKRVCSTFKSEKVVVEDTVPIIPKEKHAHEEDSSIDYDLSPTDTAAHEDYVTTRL
TRPC4 agonist – opens the mouse TRPC4 cation channel. Q9QUQ5. HEK293 TRPC4beta/mu-opioid, Fluo4 calcium fluorescence; stronger effect = higher value. B-score at 10 µM. actives 0.49% (n = 310,000);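 active = B-score above 5 SD of library B-scores, and initial fluorescence ratio not above library mean plus 5 SD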;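 note: positive B-score marks a calcium rise read as TRPC4 activation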
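System: HEK293 cells stably co-expressing mouse TRPC4beta and mu-opioid receptor; Schedule: Fluo4 dye loading 45 min at room temperature, 110 s recording; Detection: Fluo4 fluorescence, kinetic; Evaluation: B-scored integrated calcium fluorescence ratio; Controls: buffer (low) and maximal DAMGO (high).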
TRPC4 block – inhibitors of mouse TRPC4 channel; HEK293 TRPC4beta/mu-opioid, DAMGO-evoked Fluo4 calcium flux; stronger effect = lower value; AID 2247; B-score at 10 µM; actives 0.39% (n = 300,000);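 active = B-score over 3 SD under the library average, no early fluorescence shift, positive overall ratio signal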
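Assay system: Stable TRPC4beta/mu-opioid receptor HEK293 cells | Reagent: DAMGO in two steps, submaximal then maximal | Compound dosing: Single concentration per test compound | Signal: Fluo4 Ca2+ flux fluorescence | Evaluation: Per-well B score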
TRPC6 act – mouse TRPC6 channel activation | Q61143 | HEK293-TRPC6 membrane potential dye fluorescence; stronger effect = higher value | B-score at 10 µM | actives 0.13% (n = 310,000) | AID 2550;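 active = B-score of the integrated fluorescence ratio above library mean plus 3 SD, and starting fluorescence ratio within library mean plus 5 SD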;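 note: higher score means more depolarization so channel activation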
TRPC6 inhibitor – mouse TRPC6 channel inhibition. Q61143. HEK293-TRPC6, membrane potential dye, ACh-evoked depolarization; stronger effect = lower value. B-score at 10 µM. actives 1.1% (n = 310,000). AID 2553;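 active = B-score under library mean minus 3 SD, initial fluorescence not abnormally high, positive integrated signal ratio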;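 note: B-score derived from integrated fluorescence ratio over the kinetic read; more negative B-score means stronger inhibition of depolarization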
Kir21 block – Kir2.1 (mouse) channel inhibition; P35561; HEK293-Kir2.1, FluxOR thallium flux fluorescence; stronger effect = lower value; B-score at 10 µM; actives 0.85% (n = 310,000); AID 1672;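 active = fluorescence ratio B-score at or below minus 3 SD of library scores, with starting-brightness B-score within 2 SD, cut at about -4.2 in these data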;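 note: channel flux triggered by added potassium and thallium sulfate stimulus; B-score of peak minus minimum fluorescence over baseline after thallium stimulus; more negative B-score means stronger Kir2.1 block with less thallium influx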
TRPC4 sel inh 2 – second selectivity test of TRPC6 inhibitors: effect on mouse TRPC4 | shares compounds with TRPC6 inhibitor | HEK293 TRPC4/MOR, membrane potential dye fluorescence; channel activated by saturating DAMGO dose | inhibition, % at 10 µM | actives 42% (n = 920) | AID 2776;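 active = compounds whose fluorescence signal differed from control wells by over 3 SD, either direction, in both duplicate plates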
TRPC4 spec – mouse TRPC4 off-target activity of TRPC6 inhibitors | activity change, negative = inhibition, % at 10 µM | actives 61% (n = 920) | shares compounds with TRPC6 inhibitor | AID 2777 | HEK293 TRPC4/mu-opioid, membrane potential fluorescence;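 active = rise or fall in signal beyond 3 SD of buffer-only wells in both replicate plates, either sign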;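 note: integrated kinetic ratio of fluorescence range over baseline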
HEK293 MPD ctr 2-1 – parental HEK293 nonspecific activity of TRPC6 inhibitors, second screen; shares compounds with TRPC6 inhibitor; parental HEK293 membrane potential dye fluorescence; maximal acetylcholine challenge after compound addition; signal change vs control, % at 10 µM; actives 31% (n = 920);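 active = membrane potential signal moving either way by over 3 SD of the maximum-effect control, in both duplicate plates, meaning non-specific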
HEK293 MPD ctr-1 – checks TRPC6 inhibitor effects in parental HEK293 cells; shares compounds with TRPC6 inhibitor; parental HEK293 membrane potential dye fluorescence; membrane potential signal change, % at 10 µM; actives 60% (n = 920);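 active = membrane potential signal shifting up or down by more than 3 SD of buffer-only wells, on both duplicate plates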
HEK293 MPD ctr-2 – counter-screen for TRPC6 modulators: effect in parental HEK293 cells; shares compounds with TRPC6 inhibitor; AID 488924; actives 51% (n = 2,400); membrane potential dye fluorescence; membrane potential signal change, % at 10 µM;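 active = membrane potential signal moves up or down beyond 5 SD from buffer-only wells, on both duplicate plates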
HEK293 MPD ctr 2-2 – second check of TRPC6 modulator effects in parental HEK293 cells. membrane potential dye fluorescence; after compound, maximal acetylcholine stimulation. shares compounds with TRPC6 inhibitor. inhibition, % at 10 µM. actives 14% (n = 2,400);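 active = membrane potential signal drops by more than 5 SD from the mean control signal, in both duplicate plates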;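 note: plate controls were acetylcholine ECmax control wells for no effect and buffer only wells for full effect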
TRPC4 ctr mod – mouse TRPC4 off-target activity of TRPC6 modulators. shares compounds with TRPC6 inhibitor. HEK293 TRPC4/mu-opioid, membrane potential fluorescence. percent change from control (negative = decrease, positive = increase), % at 10 µM. actives 69% (n = 2,400);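 active = membrane potential signal moved up or down beyond 5 SD of buffer control wells, in both duplicate plates, actives on both sides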;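 note: plate controls were assay buffer wells for no effect and DAMGO maximal-effect wells for full effect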
TRPC4 ctr inh 2 – second check of whether TRPC6 modulators also affect mouse TRPC4; shares compounds with TRPC6 inhibitor; HEK293 TRPC4/mu-opioid, membrane potential dye fluorescence; stimulated with maximal-effect DAMGO; inhibition, % at 10 µM; actives 55% (n = 2,400);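 active = drop in membrane potential signal beyond 5 SD of the control wells in both duplicate plates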;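 note: TRPC4 counter screen for TRPC6 hits run under conditions tuned for TRPC6 not TRPC4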
TRPC6 inh conf – mouse TRPC6 inhibitor confirmation; shares compounds with TRPC6 inhibitor; HEK293-TRPC6, membrane potential dye, ACh-evoked depolarization; inhibition, % at 10 µM; actives 43% (n = 3,300);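 active = fluorescence ratio falls more than 5 SD below the full-stimulation control mean, in both duplicate runs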;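 note: integrated fluorescence ratio of peak minus minimum over baseline after agonist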
TRPC6 act conf – mouse TRPC6 activator confirmation; shares compounds with TRPC6 inhibitor; actives 11% (n = 2,800); AID 488961; activation, % at 10 µM; HEK293-TRPC6 membrane potential dye fluorescence, FDSS;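 active = ratio signal rise beyond 5 SD above unstimulated control wells' mean, seen in both duplicate runs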;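 note: plate controls were buffer EC0 wells for no effect and acetylcholine ECmax response for full effect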
* marks the source's active call; other numbers are inactive results; i = inactive; nt = no result shown. Most compounds without a hit are left out; they make up all but 2.9% or so of the library.

SMILES	TRPC4 potent	TRPC4 agonist	TRPC4 block	TRPC6 act	TRPC6 inhibitor	Kir21 block	HEK293 MPD ctr-2	HEK293 MPD ctr 2-2	TRPC4 ctr mod	TRPC4 ctr inh 2	TRPC6 inh conf	TRPC6 act conf	others
COc1cccc(-n2nc(C(N)=O)c(O)cc2=O)c1	i	i	i	i	i	1.42	nt	nt	nt	nt	nt	nt
COc1ccc(S(=O)(=O)N(Cc2cc3ccc(OC)cc3[nH]c2=O)CC2COCCO2)cc1 (centres undefined)	i	i	i	i	i	1.17	nt	nt	nt	nt	nt	nt
CCOc1ccc(NC(=O)C2=C(C)C(=O)OC23CCC(C)CC3)cc1 (centres undefined)	i	i	i	i	i	0.74	nt	nt	nt	nt	nt	nt
COc1ccc(OCC(=O)Nc2ccccc2N2CCCCC2)cc1	i	i	i	i	i	-1.1	nt	nt	nt	nt	nt	nt
Cc1ccc(C)c(Nc2nc(N)c3ccccc3n2)c1	i	i	i	i	-15.9*	-3.34	nt	nt	nt	nt	89.6%*	i	TRPC4 sel inh 2=18.5%*;TRPC4 spec=-30.3%*;HEK293 MPD ctr 2-1=-3.0%*;HEK293 MPD ctr-1=-269.0%*
CCN1CCCC1CNC(=O)c1cc2c(OC)c(OC)c(OC)cc2[nH]1 (centres undefined)	i	i	i	i	i	-2.27	nt	nt	nt	nt	nt	nt
Cc1oc(-c2ccc(Cl)cc2)nc1CN1CCCC(C(=O)NCc2ccccn2)C1 (centres undefined)	i	i	i	16.1*	-5.8*	-1.45	159.5%*	i	18.0%*	72.0%*	64.0%*	144.0%*
COCCCn1c(=N)c(C(N)=S)cc2c(=O)n3cccc(C)c3nc21	i	i	i	i	-6.26*	0.6	i	i	i	i	i	i
O=C(NCC(c1ccco1)N1CCCC1)c1ccccc1Sc1ccc(C(F)(F)F)cc1[N+](=O)[O-] (centres undefined)	i	i	i	i	-6.62*	-0.16	nt	nt	nt	nt	i	i	TRPC4 sel inh 2=i;TRPC4 spec=3.1%*;HEK293 MPD ctr 2-1=245.0%*;HEK293 MPD ctr-1=i
O=C(NCCOc1ccccc1Cl)c1cc(F)c(F)cc1Cl	i	i	i	i	i	-0.03	nt	nt	nt	nt	nt	nt
Cn1c(SCC(=O)N2CCOCC2)nc2sc3c(c2c1=O)CCCC3	i	i	i	i	-8.78*	0.89	nt	nt	nt	nt	i	i	TRPC4 sel inh 2=i;TRPC4 spec=i;HEK293 MPD ctr 2-1=i;HEK293 MPD ctr-1=i
CC(=O)c1cc2c(cc1NC(=O)c1cnc(C)cn1)OCO2	i	i	i	i	-11.2*	-0.56	nt	nt	nt	nt	i	i	TRPC4 sel inh 2=73.5%*;TRPC4 spec=-28.1%*;HEK293 MPD ctr 2-1=i;HEK293 MPD ctr-1=-412.5%*
O=C(CN1C(=O)C2C3C=CC(C3)C2C1=O)OCC(=O)c1ccc(Br)cc1 (centres undefined)	i	i	i	i	i	-2.59	nt	nt	nt	nt	nt	nt
Cc1nc(NS(=O)(=O)c2cccc([N+](=O)[O-])c2)sc1C(C)(C)C	i	i	i	i	i	1.77	nt	nt	nt	nt	nt	nt
C=CCc1c(C)c(C#N)c2nc3ccccc3n2c1NCCN(C)C	i	i	i	i	-5.44*	-0.64	-116.5%*	i	-24.0%*	51.5%*	53.5%*	i
COc1cc(/C=C2/CCCC(C(=O)C(F)(F)F)=C2O)ccc1O	i	i	i	i	i	0.69	nt	nt	nt	nt	nt	nt
Cc1sc2c3ccsc3ccc2[n+]1C	i	i	i	i	-8.59*	-0.39	-292.0%*	71.0%*	-50.0%*	58.0%*	67.5%*	i
CCCN(CCC)CCCNc1ccc(C(=O)Nc2cccc(OC)c2)cc1[N+](=O)[O-]	i	i	i	i	-7.33*	-0.91	nt	nt	nt	nt	i	i	TRPC4 sel inh 2=55.0%*;TRPC4 spec=-18.0%*;HEK293 MPD ctr 2-1=i;HEK293 MPD ctr-1=i
CCCc1cc(NCCCN(C)C)n2c(nc3ccccc32)c1C#N	i	i	i	i	-6.78*	0.34	nt	nt	nt	nt	63.3%*	i	TRPC4 sel inh 2=62.0%*;TRPC4 spec=-36.0%*;HEK293 MPD ctr 2-1=42.5%*;HEK293 MPD ctr-1=-454.0%*
Cc1ccc(S(=O)(=O)N2CCC(C(=O)OCC(=O)N3CCCCC3C)CC2)cc1C (centres undefined)	i	i	i	i	i	0.39	nt	nt	nt	nt	nt	nt
CCC(CC)COC(=O)C(C#N)c1nc2ccccc2nc1N1CCN(CC)CC1 (centres undefined)	i	i	i	i	-9.79*	0.96	nt	nt	nt	nt	63.4%*	i	TRPC4 sel inh 2=49.5%*;TRPC4 spec=i;HEK293 MPD ctr 2-1=i;HEK293 MPD ctr-1=i
NCC12CC3CC(C1)CC(c1ccc(Cl)cc1)(C3)C2	i	61*	i	i	-7.09*	-10.2*	nt	nt	nt	nt	71.5%*	i	TRPC4 sel inh 2=31.0%*;TRPC4 spec=i;HEK293 MPD ctr 2-1=i;HEK293 MPD ctr-1=-135.5%*
CC1CCN(CCCNc2cc(NCCO)c([N+](=O)[O-])c3nonc23)CC1	i	i	i	i	-7.2*	0.02	nt	nt	nt	nt	56.8%*	i	TRPC4 sel inh 2=i;TRPC4 spec=-28.8%*;HEK293 MPD ctr 2-1=35.5%*;HEK293 MPD ctr-1=-454.0%*
CCc1ccc2[nH]c(C(=O)N(C)c3ccc(F)cc3F)cc2c1	i	i	i	i	i	-1.05	nt	nt	nt	nt	nt	nt
Cc1ccnc(NS(=O)(=O)c2ccc(NC(=O)C3CCCO3)cc2)n1 (centres undefined)	i	i	i	i	i	1.32	nt	nt	nt	nt	nt	nt
Cc1nnc(SCCn2c(N3CCCCC3)nc3c2c(=O)n(C)c(=O)n3C)s1	i	i	i	i	i	0.88	nt	nt	nt	nt	nt	nt
